Data from ChEMBL document CHEMBL2062496, “Identification of a sirtuin 3 inhibitor that displays selectivity over sirtuin 1 and 2” (Eur J Med Chem, 2012).
Activity calls are given as the source filed them. The rule behind the calls is not given here.

Assays:
[1] = system: ACHN; assay: Growth inhibition of human ACHN cells assessed as cell growth at 10 uM after 48 hrs by MTT assay; values are per cent of control
[2] = system: SNB-19; assay: Growth inhibition of human SNB19 cells assessed as cell growth at 10 uM after 48 hrs by MTT assay; values are per cent of control; details: SNB-19, 48 h
[3] = system: SK-MEL-28; assay: Growth inhibition of human SK-MEL-28 cells assessed as cell growth at 10 uM after 48 hrs by MTT assay; values are per cent of control; details: SK-MEL-28, 48 h
[4] = system: T47D; assay: Growth inhibition of human T47D cells assessed as cell growth at 10 uM after 48 hrs by MTT assay; values are per cent of control
[5] = system: OVCAR-3; assay: Growth inhibition of human OVCAR3 cells assessed as cell growth at 10 uM after 48 hrs by MTT assay; values are per cent of control; details: OVCAR-3, 48 h
[6] = target: T1, NAD-dependent protein deacetylase sirtuin-1 (Homo sapiens) (UniProt Q96EB6); assay: Inhibition of human SIRT1 assessed as enzyme activity using Fluor-de-Lys as substrate at 100 uM by fluorometry
T1 sequence (whole entry): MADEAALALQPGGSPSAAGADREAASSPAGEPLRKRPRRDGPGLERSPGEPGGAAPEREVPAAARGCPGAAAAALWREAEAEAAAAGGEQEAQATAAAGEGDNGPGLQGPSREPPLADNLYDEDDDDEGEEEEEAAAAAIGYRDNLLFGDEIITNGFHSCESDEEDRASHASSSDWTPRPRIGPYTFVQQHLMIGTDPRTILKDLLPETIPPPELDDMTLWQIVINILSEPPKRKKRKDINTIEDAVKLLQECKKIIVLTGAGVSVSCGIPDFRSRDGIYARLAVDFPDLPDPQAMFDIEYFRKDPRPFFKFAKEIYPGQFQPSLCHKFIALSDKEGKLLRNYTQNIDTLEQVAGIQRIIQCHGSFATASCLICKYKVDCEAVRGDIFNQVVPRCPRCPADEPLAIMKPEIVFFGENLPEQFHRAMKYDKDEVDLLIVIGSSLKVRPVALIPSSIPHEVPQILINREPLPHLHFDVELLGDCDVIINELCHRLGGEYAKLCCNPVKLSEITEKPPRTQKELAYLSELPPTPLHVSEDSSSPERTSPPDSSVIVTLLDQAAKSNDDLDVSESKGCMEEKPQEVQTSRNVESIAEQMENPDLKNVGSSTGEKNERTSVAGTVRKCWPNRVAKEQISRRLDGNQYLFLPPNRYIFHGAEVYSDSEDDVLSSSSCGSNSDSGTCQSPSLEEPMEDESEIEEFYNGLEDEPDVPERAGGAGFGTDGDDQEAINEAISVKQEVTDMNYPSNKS
In short: (§1)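 Commercial Fluor-de-Lys kit, substrate human p53 379–382 peptide (Arg-His-Lys-Lys(Ac)). Human Sirt1 or Sirt2 was incubated with substrate, NAD+ and compound at 1 mM, also tested at 100 µM. Fluorescence scales with Lys382 deacetylation. Activity is expressed relative to control, mean ± S.E.M. of 3–4 replicates.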

[7] = system: SK-OV-3; assay: Growth inhibition of human SKOV3 cells assessed as cell growth at 10 uM after 48 hrs by MTT assay; values are per cent of control; details: SK-OV-3, 48 h
[8] = system: HOP-92; assay: Growth of human HOP92 cells assessed as cell growth at 10 uM after 48 hrs by MTT assay; details: HOP-92, 48 h
[9] = system: SF-268; assay: Growth inhibition of human SF268 cells assessed as cell growth at 10 uM after 48 hrs by MTT assay; values are per cent of control; details: SF-268, 48 h
[10] = Growth inhibition of human Hs 578T cells assessed as cell growth at 10 uM after 48 hrs by MTT assay; values are per cent of control
[11] = target: T2, NAD-dependent protein deacetylase sirtuin-2 (Homo sapiens) (UniProt Q8IXJ6); assay: Inhibition of human SIRT2 assessed as enzyme activity using Fluor-de-Lys as substrate at 1 mM by fluorometry; parameters: scale not given: the % may be the effect or the level left
T2 sequence (whole entry): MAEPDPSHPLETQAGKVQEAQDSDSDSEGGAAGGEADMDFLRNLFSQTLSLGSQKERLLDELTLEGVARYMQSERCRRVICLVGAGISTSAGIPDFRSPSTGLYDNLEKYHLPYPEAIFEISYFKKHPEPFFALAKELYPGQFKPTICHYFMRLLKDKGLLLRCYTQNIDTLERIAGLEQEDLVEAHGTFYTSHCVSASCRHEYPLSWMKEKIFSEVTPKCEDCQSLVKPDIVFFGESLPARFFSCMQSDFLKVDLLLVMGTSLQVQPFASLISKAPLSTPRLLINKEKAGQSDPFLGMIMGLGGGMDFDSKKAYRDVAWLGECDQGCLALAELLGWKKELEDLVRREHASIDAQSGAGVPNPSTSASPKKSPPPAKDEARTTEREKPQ
In short: as §1

[12] = target: T2, NAD-dependent protein deacetylase sirtuin-2 (Homo sapiens); assay: Inhibition of human SIRT2 assessed as enzyme activity using Fluor-de-Lys as substrate at 100 uM by fluorometry
In short: as §1

[13] = system: SF-539; assay: Growth inhibition of human SF539 cells assessed as cell growth at 10 uM after 48 hrs by MTT assay; values are per cent of control; details: SF-539, 48 h
[14] = system: SNB-75; assay: Growth of human SNB75 cells assessed as cell growth at 10 uM after 48 hrs by MTT assay; details: SNB-75, 48 h
[15] = system: U-251; assay: Growth inhibition of human U251 cells assessed as cell growth at 10 uM after 48 hrs by MTT assay; values are per cent of control; details: U-251, 48 h
[16] = system: MOLT-4; assay: Growth inhibition of human MOLT4 cells assessed as cell growth at 10 uM after 48 hrs by MTT assay; values are per cent of control; details: MOLT-4, 48 h
[17] = system: CCRF-CEM; assay: Growth of human CCRF-CEM cells assessed as cell growth at 10 uM after 48 hrs by MTT assay
[18] = system: MDA-MB-468; assay: Growth of human MDA-MB-468 cells assessed as cell growth at 10 uM after 48 hrs by MTT assay; details: MDA-MB-468, 48 h

c1cncc(-c2cnn[nH]2)c1
growth, % of control at 10 µM [1]: 111%
growth, % of control at 10 µM [2]: 102%
growth, % of control at 10 µM [3]: 106%
growth, % of control at 10 µM [4]: 102%
growth, % of control at 10 µM [5]: 89.5%
inhibition [6]: inactive
growth, % of control at 10 µM [7]: 48%
growth, % of control at 10 µM [8]: 80.8%
growth, % of control at 10 µM [9]: 113%
growth, % of control at 10 µM [10]: 118%
Activity [11]: 92%
inhibition [12]: inactive
growth, % of control at 10 µM [13]: 106%
growth, % of control at 10 µM [14]: 93%
growth, % of control at 10 µM [15]: 111%
growth, % of control at 10 µM [16]: 101%
growth, % of control at 10 µM [17]: 24.8%
growth, % of control at 10 µM [18]: 104%
